Test results: ChEMBL document CHEMBL2150980 (Eur J Med Chem, 2012)

How the values were obtained:
[1] = biological target: T1, Alpha-1A adrenergic receptor (Rattus norvegicus, UniProt P43140); test: Antagonist activity at alpha1A adrenoceptor in Sprague-Dawley rat prostatic vas deferens assessed as inhibition of noradrenaline-induced contractions after 30 mins; format: functional, tissue-based; settings: read-out: pA2 (converted)
T1 sequence (P43140 whole entry): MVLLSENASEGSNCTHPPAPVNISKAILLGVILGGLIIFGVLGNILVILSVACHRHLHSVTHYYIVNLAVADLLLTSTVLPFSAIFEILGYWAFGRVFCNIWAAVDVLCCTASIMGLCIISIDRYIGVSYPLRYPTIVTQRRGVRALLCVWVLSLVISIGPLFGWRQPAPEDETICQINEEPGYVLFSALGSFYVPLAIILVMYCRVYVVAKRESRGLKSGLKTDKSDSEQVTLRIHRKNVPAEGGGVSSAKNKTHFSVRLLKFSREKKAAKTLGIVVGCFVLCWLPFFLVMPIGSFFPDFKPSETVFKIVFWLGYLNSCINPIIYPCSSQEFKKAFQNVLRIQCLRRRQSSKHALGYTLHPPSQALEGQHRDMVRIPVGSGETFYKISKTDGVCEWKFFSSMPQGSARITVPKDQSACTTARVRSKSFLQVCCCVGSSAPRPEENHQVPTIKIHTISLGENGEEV

[2] = biological target: T2, Adrenergic receptor alpha-2 (Rattus norvegicus, UniProt P22086+P19328+P22909); test: Antagonist activity at alpha2 adrenoceptor in Sprague-Dawley rat prostatic vas deferens assessed as suppression of clonidine-mediated inhibition of twitch response after 30 mins; format: functional, tissue-based
T2 sequence (P22086 whole entry): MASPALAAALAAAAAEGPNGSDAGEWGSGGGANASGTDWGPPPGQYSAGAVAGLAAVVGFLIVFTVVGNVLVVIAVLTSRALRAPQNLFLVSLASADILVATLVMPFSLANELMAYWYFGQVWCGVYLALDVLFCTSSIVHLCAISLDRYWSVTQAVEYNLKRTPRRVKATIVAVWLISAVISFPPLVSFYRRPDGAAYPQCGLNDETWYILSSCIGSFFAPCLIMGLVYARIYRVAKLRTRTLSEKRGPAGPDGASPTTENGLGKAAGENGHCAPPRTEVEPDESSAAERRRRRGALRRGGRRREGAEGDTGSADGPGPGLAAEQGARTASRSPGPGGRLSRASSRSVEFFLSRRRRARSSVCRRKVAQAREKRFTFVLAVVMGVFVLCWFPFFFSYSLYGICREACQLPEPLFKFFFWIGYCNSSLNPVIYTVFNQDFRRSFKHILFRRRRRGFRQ
T2 sequence (P19328 whole entry): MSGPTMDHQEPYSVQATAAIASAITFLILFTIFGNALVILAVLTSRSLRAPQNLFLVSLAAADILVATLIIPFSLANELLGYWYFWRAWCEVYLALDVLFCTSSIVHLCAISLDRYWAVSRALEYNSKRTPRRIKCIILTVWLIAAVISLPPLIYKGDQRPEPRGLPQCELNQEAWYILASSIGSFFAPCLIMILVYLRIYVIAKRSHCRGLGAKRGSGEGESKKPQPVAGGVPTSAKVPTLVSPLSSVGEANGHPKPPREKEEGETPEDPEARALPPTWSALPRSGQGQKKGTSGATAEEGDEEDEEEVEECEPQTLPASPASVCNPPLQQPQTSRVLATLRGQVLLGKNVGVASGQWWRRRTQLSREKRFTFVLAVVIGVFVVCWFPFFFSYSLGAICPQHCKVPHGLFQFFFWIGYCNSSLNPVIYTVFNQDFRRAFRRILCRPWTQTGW
T2 sequence (P22909 whole entry): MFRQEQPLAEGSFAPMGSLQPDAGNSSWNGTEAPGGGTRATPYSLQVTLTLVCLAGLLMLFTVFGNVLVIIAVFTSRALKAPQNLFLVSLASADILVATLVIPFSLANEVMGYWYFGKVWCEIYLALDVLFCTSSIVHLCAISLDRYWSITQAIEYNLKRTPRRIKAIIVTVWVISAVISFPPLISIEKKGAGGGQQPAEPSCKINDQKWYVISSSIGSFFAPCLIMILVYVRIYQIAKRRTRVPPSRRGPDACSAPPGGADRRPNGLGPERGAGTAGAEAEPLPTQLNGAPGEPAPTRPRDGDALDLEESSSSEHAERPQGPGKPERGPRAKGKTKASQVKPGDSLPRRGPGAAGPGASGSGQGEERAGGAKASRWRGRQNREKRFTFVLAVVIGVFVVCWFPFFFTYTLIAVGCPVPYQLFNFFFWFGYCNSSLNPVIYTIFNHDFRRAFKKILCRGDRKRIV
How it was run: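 Prostatic vas deferens segments (1.5–2 cm) in Krebs at 37 °C, field-stimulated at 0.1 Hz with 3 ms square pulses, 20–40 V. Equilibrated 1 h at 0.35 g resting tension.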

[3] = biological target: T1, Alpha-1A adrenergic receptor; test: Antagonist activity at alpha1A adrenoceptor in Sprague-Dawley rat prostate assessed as inhibition of noradrenaline-induced contractions after 30 mins; format: functional, tissue-based, Prostate gland; settings: read-out: pA2 (converted)
How it was run: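 Rat (200–250 g) prostatic strips, 8–10 mm × 1–2 mm, held at 2 g resting tension in modified Krebs (NaCl 118.0, KCl 4.7, CaCl2 2.5, MgSO4 1.18, NaHCO3 25.0, KH2PO4 1.18, glucose 5.5 mM).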

[4] = biological target: T3, Alpha-1B adrenergic receptor (Rattus norvegicus, UniProt P15823); test: Antagonist activity at alpha1B adrenoceptor in Sprague-Dawley rat spleen assessed as inhibition of phenylephrine-induced contractions after 30 mins; format: functional, tissue-based; settings: read-out: pA2 (converted)
T3 sequence (P15823 whole entry): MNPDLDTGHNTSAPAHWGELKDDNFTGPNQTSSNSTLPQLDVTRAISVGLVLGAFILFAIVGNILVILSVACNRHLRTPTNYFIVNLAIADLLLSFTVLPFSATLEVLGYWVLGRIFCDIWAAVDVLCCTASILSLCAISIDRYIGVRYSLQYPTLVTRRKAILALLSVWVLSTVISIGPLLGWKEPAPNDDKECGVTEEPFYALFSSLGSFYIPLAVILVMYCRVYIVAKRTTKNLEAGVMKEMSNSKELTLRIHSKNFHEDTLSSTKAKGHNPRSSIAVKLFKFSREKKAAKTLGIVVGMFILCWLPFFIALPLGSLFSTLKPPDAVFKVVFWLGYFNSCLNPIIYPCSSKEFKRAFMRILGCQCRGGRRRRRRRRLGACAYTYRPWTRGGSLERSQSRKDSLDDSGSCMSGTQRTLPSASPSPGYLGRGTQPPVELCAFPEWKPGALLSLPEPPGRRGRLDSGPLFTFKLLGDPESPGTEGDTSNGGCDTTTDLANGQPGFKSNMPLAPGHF

COc1cccc(OC)c1OCCNC[C@H]1COc2cccc(OC)c2O1.Cl
Kb [1]: 1.7 nM | pA2 [2]: 6.23 | Kb [3]: 2.82 nM | Kb [4]: 0.263 nM

COc1cccc(OC)c1OCCNC[C@H]1COc2cccc(O)c2O1.Cl
Kb [1]: 166 nM | pA2 [2]: < 5 | Kb [3]: 50.1 nM | Kb [4]: 15.8 nM

COc1cccc(OC)c1OCCNC[C@H]1COc2cccc(F)c2O1.Cl
Kb [1]: 28.8 nM | pA2 [2]: 6.26 | Kb [3]: 1.2 nM | Kb [4]: 2.75 nM

COc1cccc(OC)c1OCCNC[C@H]1COc2cccc(Cl)c2O1.Cl
Kb [1]: 0.275 nM | pA2 [2]: 6.02 | Kb [3]: 0.912 nM | Kb [4]: 8.91 nM

COc1cccc(OC)c1OCCNC[C@H]1COc2c(OC)cccc2O1.Cl
Kb [1]: 53.7 nM | pA2 [2]: 5.67 | Kb [3]: 39.8 nM | Kb [4]: 16.6 nM
